According to ChEMBL document CHEMBL1133650, “Gold(III) complexes as potential antitumor agents: solution chemistry and cytotoxic properties of some selected gold(III) compounds” (J Med Chem, 2000):

Legend:
[1] = Ratio of cytotoxic activity against resistant cell line to that of sensitive cell line; assay type: functional
L1210 = experiment: Cytotoxicity measured against L1210 cell line; assay type: functional, cell-based, Mus musculus
A2780 [2] = experiment: cytotoxic activity toward A2780 ovarian human cell line resistant (R) to cisplatin in experiment 3; assay type: functional, cell-based
Outline: (§1)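 A2780/R human ovarian carcinoma cells, made cisplatin-resistant by repeated weekly 1-h exposure of the parental line to 50 μM cisplatin, kept in RPMI 1640 with FBS at 37 °C and 5% CO2. Exponentially growing cells were exposed to compound for 72 h, and growth was read by SRB assay in RPMI 1640 + 5% FBS. IC50 is the mean ± SE of at least three determinations, or the mean of two.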

A2780 [3] = experiment: cytotoxic activity toward A2780 ovarian human cell line sensitive (S) to cisplatin in experiment 2; assay type: functional, cell-based
A2780 [4] = experiment: cytotoxic activity toward A2780 ovarian human cell line sensitive (S) to cisplatin in experiment 3; assay type: functional, cell-based
Outline: (§2)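 Cisplatin-sensitive parental A2780/S human ovarian carcinoma cells, grown in RPMI 1640 with FBS at 37 °C under 5% CO2 and subcultured twice weekly. Exponentially growing cells were treated for 72 h, and growth inhibition was measured by sulforhodamine B assay in RPMI 1640 + 5% FBS. IC50 is the mean ± SE of ≥3 determinations, or the mean of two.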

A2780 [5] = experiment: cytotoxic activity toward A2780 ovarian human cell line resistant (R) to cisplatin in experiment 2; assay type: functional, cell-based
A2780 [6] = experiment: cytotoxic activity toward A2780 ovarian human cell line sensitive (S) to cisplatin; assay type: functional, cell-based; outline: as §2
A2780 [7] = experiment: cytotoxic activity toward A2780 ovarian human cell line resistant (R) to cisplatin in experiment 8; assay type: functional, cell-based; outline: as §1
A2780 [8] = experiment: cytotoxic activity toward A2780 ovarian human cell line sensitive (S) to cisplatin in experiment 8; assay type: functional, cell-based; outline: as §2
A2780 [9] = experiment: cytotoxic activity toward A2780 ovarian human cell line sensitive (S) to cisplatin in experiment 1; assay type: functional, cell-based; outline: as §2
A2780 [10] = experiment: cytotoxic activity toward A2780 ovarian human cell line sensitive (S) to cisplatin in experiment 5; assay type: functional, cell-based; outline: as §2
A2780 [11] = experiment: cytotoxic activity toward A2780 ovarian human cell line resistant (R) to cisplatin in experiment 5; assay type: functional, cell-based; outline: as §1

Compound: CISPLATIN [listing 1 of 2 here]
- Ratio [1]: 11.6

Compound: [Pt-(dien)Cl]Cl
- IC50 (L1210): 271 µM

Compound: AUCL(DIEN) [listing 1 of 2 here]
- IC50 (A2780 [2]; a2780): 18.7 µM
- IC50 (A2780 [3]): 8.2 µM

Compound: AUCL3(EN2) [listing 1 of 2 here]
- IC50 (A2780 [2]; a2780): 17 µM
- IC50 (A2780 [4]; a2780): 8.36 µM

Compound: AUCL3(EN2) [listing 2 of 2 here]
- Ratio [1]: 2.03

Compound: AUCYCLAM
- IC50 (A2780 [5]; a2780): > 120 µM
- IC50 (A2780 [3]): 99 µM

Compound: [AuCl4]-
- IC50 (A2780 [6]): 11 µM

Compound: AU(TERPY) [listing 1 of 2 here]
- Ratio [1]: 1.23

Compound: CISPLATIN [listing 2 of 2 here]
- IC50 (A2780 [7]): 14.2 µM
- IC50 (A2780 [8]): 1.22 µM
- IC50 (L1210): 2.3 µM

Compound: c1cnc2c(c1)ccc1cccnc12 [PHENANTHROLINE]
- IC50 (A2780 [2]; Homo sapiens, A2780): 2.73 µM
- IC50 (A2780 [4]; Homo sapiens, A2780): 3.66 µM
- Ratio [1]: 0.75

Compound: c1ccc(-c2cccc(-c3ccccn3)n2)nc1 [TERPYRIDINE]
- IC50 (A2780 [5]; Homo sapiens, A2780): 0.36 µM
- Ratio [1]: 2.88
- IC50 (A2780 [9]; Homo sapiens, A2780): 0.125 µM

Compound: AUPHEN [listing 1 of 2 here]
- Ratio [1]: 0.92

Compound: AUPHEN [listing 2 of 2 here]
- IC50 (A2780 [10]): 3.8 µM
- IC50 (A2780 [11]): 3.49 µM

Compound: AUCL(DIEN) [listing 2 of 2 here]
- Ratio [1]: 2.28

Compound: AU(TERPY) [listing 2 of 2 here]
- IC50 (A2780 [2]; a2780): 0.37 µM
- IC50 (A2780 [9]; a2780): 0.2 µM

Compound: [Pt-(en2)]Cl2
- IC50 (L1210): 1680 µM
